Assay results as given in ChEMBL document CHEMBL3046176, “Synthesis, crystal structure, and biological activities of 2-cyanoacrylates containing furan or tetrahydrofuran moieties” (2007).

Tests used:
Format in all cases: functional
Cladosporium cucumerinum = experiment: Antifungal activity against Cladosporium cucumerinum assessed as inhibition of mycelium growth at 50 mg/L at 26 degC measured after 72 hr
Summary of the method: (§1)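 Mycelium growth assay on agar. 1 mL test solution (50 mg/L) was poured into a 9 cm plate with 9 mL agar medium. Controls used sterile water in its place. A 4 mm plug from the margin of an actively growing colony was placed in the centre and incubated at 26 °C. Hyphal diameter was measured over 72 h, in triplicate. Inhibition % = (control diameter − treated diameter)/control diameter.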

Mycosphaerella arachidis = experiment: Antifungal activity against Mycosphaerella arachidis assessed as inhibition of mycelium growth at 50 mg/L at 26 degC measured after 72 hr; summary of the method: as §1
[1] = system: Botryosphaeria berengeriana; experiment: Antifungal activity against Botryosphaeria berengeriana assessed as inhibition of mycelium growth at 50 mg/L at 26 degC measured after 72 hr; summary of the method: as §1
Alternaria solani = experiment: Antifungal activity against Alternaria solani assessed as inhibition of mycelium growth at 50 mg/L at 26 degC measured after 72 hr; summary of the method: as §1
Fusarium graminearum = experiment: Antifungal activity against Fusarium graminearum assessed as inhibition of mycelium growth at 50 mg/L at 26 degC measured after 72 hr
Summary of the method: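 Mycelium growth test on agar plates: 1 mL test solution (50 mg/L) mixed with 9 mL agar medium; sterile water in place of test solution for controls. 4 mm inocula cut from margins of actively growing colonies, placed at plate centre, incubated at 26 °C; mycelium diameter measured over 72 h. Inhibition % from mean hyphal diameter against control. Triplicate.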

Cucumis sativus = experiment: Plant growth regulatory activity in Cucumis sativus (cucumber) seed assessed as number of root at 10 mg/L at 26 degC measured after 5 days
Summary of the method: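 Cucumber seeds were incubated at 26 °C in the dark for 72 h, then 10 cotyledons were excised and treated. Incubation continued at 26 °C in the dark for 5 days. Roots were counted, with water-only controls, in triplicate.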

Digitaria sanguinalis [2] = experiment: Herbicidal activity against hairy crabgrass Digitaria sanguinalis (hairy crabgrass) assessed as herbicidal damage at 1.5 kg/ha measured after preemergence treatment; settings: pre-emergence
Summary of the method: (§2)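 Seeds were sown in 6 cm boxes of artificial mixed soil, covered with plastic film until emergence, and grown in a greenhouse. Sprays were applied right after sowing (preemergence) or after the first true leaf expanded (postemergence). Controls received the same amount of water/DMF/Tween 20. Above-ground fresh weight was taken 10 days after treatment, in triplicate, as % damage versus control.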

Medicago sativa [3] = experiment: Herbicidal activity against Medicago sativa (alfalfa) assessed as herbicidal damage at 1.5 kg/ha measured after preemergence treatment; settings: pre-emergence; summary of the method: as §2
Amaranthus retroflexus [4] = experiment: Herbicidal activity against Amaranthus retroflexus assessed as herbicidal damage at 1.5 kg/ha measured after preemergence treatment; settings: pre-emergence; summary of the method: as §2
Brassica napus [5] = experiment: Herbicidal activity against rape Brassica napus (oilseed rape) assessed as herbicidal damage at 1.5 kg/ha measured after preemergence treatment; settings: pre-emergence; summary of the method: as §2
Digitaria sanguinalis [6] = experiment: Herbicidal activity against hairy crabgrass Digitaria sanguinalis (hairy crabgrass) assessed as herbicidal damage at 1.5 kg/ha measured after postemergence treatment; settings: post-emergence; summary of the method: as §2
Medicago sativa [7] = experiment: Herbicidal activity against Medicago sativa (alfalfa) assessed as herbicidal damage at 1.5 kg/ha measured after postemergence treatment; settings: post-emergence; summary of the method: as §2
Amaranthus retroflexus [8] = experiment: Herbicidal activity against Amaranthus retroflexus assessed as herbicidal damage at 1.5 kg/ha measured after postemergence treatment; settings: post-emergence; summary of the method: as §2
Brassica napus [9] = experiment: Herbicidal activity against rape Brassica napus (oilseed rape) assessed as herbicidal damage at 1.5 kg/ha measured after postemergence treatment; settings: post-emergence; summary of the method: as §2
Tobacco mosaic virus = experiment: Antiviral activity against Tobacco mosaic virus (TMV) inoculated in fresh tobacco leaf at 100 mg/L by half-leaf method
Summary of the method: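 Half-leaf method on tobacco leaves at the 5-6 growth stage. Leaves were inoculated with TMV by juice-leaf rubbing at 5.88 × 10-2 µg/mL and cut along the main vein. One half was immersed in test solution and the other in double distilled water for 20 min, then cultured at 25 °C for 72 h, in triplicate. Inhibition = 100(CK − A)/CK, from average lesion counts.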

Structure (SMILES) | inhibition at 50 µg/mL (Cladosporium cucumerinum) [%] | inhibition at 50 µg/mL (Mycosphaerella arachidis) [%] | inhibition at 50 µg/mL [1] [%] | inhibition at 50 µg/mL (Alternaria solani) [%] | inhibition at 50 µg/mL (Fusarium graminearum) [%] | Activity (Cucumis sativus) [%] | inhibition at 1500 g/ha (Digitaria sanguinalis [2]) [%] | inhibition at 1500 g/ha (Medicago sativa [3]) [%] | inhibition at 1500 g/ha (Amaranthus retroflexus [4]) [%] | inhibition at 1500 g/ha (Brassica napus [5]) [%] | inhibition at 1500 g/ha (Digitaria sanguinalis [6]) [%] | inhibition at 1500 g/ha (Medicago sativa [7]) [%] | inhibition at 1500 g/ha (Amaranthus retroflexus [8]) [%] | inhibition at 1500 g/ha (Brassica napus [9]) [%] | Activity (Tobacco mosaic virus) [%]
CCOCCOC(=O)/C(C#N)=C(/C)NCc1ccco1 | 21.1 | 44.6 | 22.7 | 0 | 46.7 | -0.6 | 42.1 | 12 | 3.2 | 8.5 | 17.2 | 5.4 | 32.3 | 20.1 | –
CCOCCOC(=O)/C(C#N)=C(/CC)NCc1ccoc1 | 26.3 | 35.7 | 4.5 | 10.7 | 33.3 | 23.4 | 0 | 2.3 | 11.6 | 0 | 0 | 0 | 23.3 | 33.8 | –
CCOCCOC(=O)/C(C#N)=C(/NCc1ccc(Cl)nc1)SC | 0 | 21.4 | 22.7 | 7.1 | 6.7 | -3.6 | 18.6 | 1.5 | 13.7 | 68.9 | 89.9 | 41.3 | 100 | 100 | 18.3
CCOCCOC(=O)/C(C#N)=C(\NCc1ccoc1)C(C)C | 13.2 | 30.4 | 22.7 | 25 | 0 | 11.4 | 33.6 | 10.5 | 22.1 | 0 | 0 | 13.2 | 27.4 | 51.9 | –
CCOCCOC(=O)/C(C#N)=C(/CC)NCC1CCOC1 (stereo unspecified) | 7.9 | 39.3 | 9.1 | 17.9 | 20 | 41.5 | 0 | 6 | 4.2 | 34.1 | 11.1 | 25.7 | 51.6 | 68 | 7.2
CCOCCOC(=O)/C(C#N)=C(/C)NCc1ccoc1 | 36.8 | 44.6 | 13.6 | 0 | 33.3 | -18.6 | 22.8 | 6.8 | 21.1 | 0 | 0 | 20.4 | 37.1 | 49.8 | –
CCOCCOC(=O)/C(C#N)=C(\NCC1CCCO1)C(C)C (stereo unspecified) | 0 | 28.6 | 18.2 | 14.3 | 33.3 | 32.5 | 40 | 20.3 | 3.2 | 80 | 100 | 60.5 | 100 | 97.2 | 7.2
CCOCCOC(=O)/C(C#N)=C(/NCC1CCCO1)SC (stereo unspecified) | 34.2 | 17.9 | 4.5 | 0 | 40 | -0.6 | 35.7 | 21.8 | 9.5 | 0 | 0 | 23.4 | 37.8 | 47.5 | –
CCOCCOC(=O)/C(C#N)=C(/C)NCC1CCCO1 (stereo unspecified) | 13.2 | 44.6 | 9.1 | 0 | 10 | -6.6 | 5.7 | 11.3 | 0 | 8.5 | 7.1 | 28.7 | 36.4 | 57.9 | 7.5
CCOCCOC(=O)/C(C#N)=C(/CC)NCC1CCCO1 (stereo unspecified) | 15.8 | 37.5 | 22.7 | 10.7 | 20 | 2.4 | 0 | 3 | 8.4 | 7.4 | 0 | 22.2 | 46.1 | 63.7 | 13.2
CCOCCOC(=O)/C(C#N)=C(/NCc1ccco1)SC | 15.8 | 16.1 | 22.7 | 25 | 36.7 | 14.4 | 37.8 | 0 | 10.5 | 20.7 | 13.1 | 18.6 | 30.2 | 22.9 | –
CCOCCOC(=O)/C(C#N)=C(/NCc1ccoc1)SC | 13.2 | 12.5 | 9.1 | 3.6 | 36.7 | 14.4 | 0 | 16.5 | 8.4 | 0 | 5.1 | 31.1 | 28.8 | 30.8 | 8
CCOCCOC(=O)/C(C#N)=C(/NCC1CCOC1)SC (stereo unspecified) | 21.1 | 25 | 27.3 | 21.4 | 0 | -9.6 | 5.7 | 0 | 22.1 | 0 | 0 | 4.2 | 43.3 | 50.5 | –
CCC/C(NCc1ccco1)=C(\C#N)C(=O)OCCOCC | 13.2 | 3.6 | 9.1 | 10.7 | 30 | 14.4 | 22.8 | 0 | 0 | 30.7 | 1 | 12.6 | 31.6 | 22.9 | –
CCOCCOC(=O)/C(C#N)=C(/C)NCC1CCOC1 (stereo unspecified) | 18.4 | 12.5 | 27.3 | 35.7 | 0 | -6.6 | 31.4 | 7.5 | 12.6 | 0 | 0 | 5.4 | 29.5 | 52.3 | –
